The list is not random: actives were taken first. Their share in the collection is about 1.6%.
NOD2 RIPK2 PPI: blocks binding of human NOD2 to RIPK2 | hit rate 0.38% among 360,000 | CHO BLA complementation NOD2-RIPK2, CCF4 ratio | inhibition, % at 4.98 µM | O43353; in the data active means inhibition above about 21%;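 further: 0% = vehicle only and 100% = reference blocker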
Lipid droplet: hepatic lipid droplet formation modulation; hit rate 0.4% among 240,000; inhibition, % at 6.5 µM; AML12 mouse hepatocytes, oleate lipid droplets, BODIPY imaging;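 active means lipid droplet intensity inhibited by at least 50%, with more than 500 cells counted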
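System: AML12 hepatocytes (mouse). Probe or stimulus: oleic acid at 100 µM to induce lipid droplet formation. Times: overnight treatment with compound plus oleate. Detection: Image-based BODIPY and DAPI two-channel analysis. Evaluation: percent inhibition of filter-corrected integrated lipid droplet intensity per well.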
SR-BI HDL uptake: mouse SR-BI HDL lipid transfer inhibition; Q61009; ldlA[mSR-BI] CHO cells, DiI-HDL uptake fluorescence, 3 h; inhibition, % at 12.5 µM; hit rate 0.96% among 320,000;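 active means mean replicate inhibition of at least 70% and a set share of replicates each scoring 70 or more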;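 further: 0% = median of neutral control wells and 100% = median of positive control wells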
TLR9-MyD88 inh: TLR9-MyD88 interaction inhibition; Q9NR96+Q99836; CHO BLA complementation TLR9-MyD88, CCF4 FRET ratio; inhibition, % at 4.98 µM; hit rate 0.21% among 340,000; AID 504734;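 active means inhibition above the mean over all tested compounds plus 3 SD, cut at about 21% in these data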;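 further: 0% = DMSO only wells and 100% = clavulanate BLA inhibitor control wells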
SR-BI uptake up: activators of SR-BI mediated HDL lipid uptake; CHO ldlA[mSR-BI] cells, DiI-HDL uptake fluorescence, 3 h; 100 = double the neutral-control signal; hit rate 0.096% among 320,000; activation, % at 12.5 µM;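 active means mean replicate activation of at least 60% and every replicate at or above 60%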;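 further: 0% = median plate neutral-control signal and 100% = twice that signal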
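System: LDL receptor-deficient CHO ldlA cells overexpressing murine SR-BI | Timing: 3 h uptake period with compound, 37 °C | Medium: HEPES-buffered (25 mM, pH 7.4) F12 plus 0.5% BSA | Dosing: Single-point compound dose | Signal: Bottom-read fluorescence, 550/595 nm | Read-out: Retained DiI signal reflecting DiI-HDL uptake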
TLR4-MyD88 BLA: inhibitors of human TLR4-MyD88 binding. O00206+Q99836. HeLa CL3-4 TLR4/MyD88 BLA complementation, FRET ratio. inhibition, % at 8.4 µM. hit rate 0.18% among 200,000; in the data active means inhibition above about 25%;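 further: 0% = vehicle and 100% = reference inhibitor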
Target sequence (O00206 whole entry, looked up): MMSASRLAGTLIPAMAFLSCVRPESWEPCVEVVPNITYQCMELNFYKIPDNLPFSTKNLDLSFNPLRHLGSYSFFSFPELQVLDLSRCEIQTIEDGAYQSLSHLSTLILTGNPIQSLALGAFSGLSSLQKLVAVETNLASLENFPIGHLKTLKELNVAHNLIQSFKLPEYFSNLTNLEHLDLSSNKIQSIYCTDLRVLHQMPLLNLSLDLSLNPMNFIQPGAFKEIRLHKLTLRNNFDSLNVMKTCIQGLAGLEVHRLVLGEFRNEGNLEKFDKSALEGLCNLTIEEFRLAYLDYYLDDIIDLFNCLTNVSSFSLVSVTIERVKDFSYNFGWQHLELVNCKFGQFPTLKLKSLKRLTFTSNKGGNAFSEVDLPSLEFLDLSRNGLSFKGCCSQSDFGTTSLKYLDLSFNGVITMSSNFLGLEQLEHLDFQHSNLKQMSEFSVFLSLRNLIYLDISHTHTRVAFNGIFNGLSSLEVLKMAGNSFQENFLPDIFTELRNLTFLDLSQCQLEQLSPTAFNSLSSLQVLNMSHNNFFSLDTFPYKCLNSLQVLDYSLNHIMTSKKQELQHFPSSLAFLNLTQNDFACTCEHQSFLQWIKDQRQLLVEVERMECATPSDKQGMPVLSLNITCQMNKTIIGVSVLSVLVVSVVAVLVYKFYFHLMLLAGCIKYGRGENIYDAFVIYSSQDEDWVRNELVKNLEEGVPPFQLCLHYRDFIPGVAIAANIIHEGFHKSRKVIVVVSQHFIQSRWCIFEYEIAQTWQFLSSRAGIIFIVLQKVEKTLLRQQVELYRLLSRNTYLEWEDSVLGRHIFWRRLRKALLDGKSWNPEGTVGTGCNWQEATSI
Target sequence (Q99836 whole entry, looked up): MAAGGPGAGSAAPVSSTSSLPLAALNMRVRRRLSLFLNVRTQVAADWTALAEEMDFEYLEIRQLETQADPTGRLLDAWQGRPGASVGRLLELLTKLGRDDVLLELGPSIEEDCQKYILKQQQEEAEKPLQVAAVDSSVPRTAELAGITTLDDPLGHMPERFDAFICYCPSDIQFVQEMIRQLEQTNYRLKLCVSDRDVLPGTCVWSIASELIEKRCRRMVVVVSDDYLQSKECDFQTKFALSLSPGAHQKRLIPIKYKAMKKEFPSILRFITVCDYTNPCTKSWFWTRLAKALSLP
Numbers without * were called inactive; ? = inconclusive; / = no result shown; ! = a repeat was not active.

SMILES	NOD2 RIPK2 PPI	Lipid droplet	SR-BI HDL uptake	TLR9-MyD88 inh	SR-BI uptake up	TLR4-MyD88 BLA
COc1ccc(C(=O)Nc2cccc(C(=O)N/N=C/c3ccc(OC)cc3OC)c2)cc1	-1	9	90*	-2	-89	/
COc1cc(NC(=O)c2ccc(OCc3c(C)noc3C)c(OC)c2)cc(OC)c1	-4	/	86*	4	-86	/
CCCCCn1nc(C(=O)N(CC(C)C)c2c(N)n(CCCC)c(=O)[nH]c2=O)c2ccccc2c1=O	4	/	-12	2	12	/
COc1ccc(C(=O)N/N=C/c2c(C)nn(-c3ccccc3)c2OC)cc1	-1	/	71*	5	-71	/
COc1ccc(-c2sc3cc4c(cc3c2C#Cc2ccc(N)cc2)OCO4)cc1	7	/	93*	-6	-93	/
COc1cccc(C2=CC(c3ccccc3)n3ncnc3N2)c1 (stereo unspecified)	/	/	/	/	/	10
O=C(NNc1nc2ccc(Cl)cc2s1)c1cc(-c2cccs2)nc2ccccc12	-1	-24	89*	2	-89	0
C=C(C)CSc1nc2sc3c(c2c(=O)n1-c1ccc(OC)cc1)CCN(C)C3	/	1	/	/	/	/
COCCCNC(=S)N1CCN(c2nc(C)nc3sc4c(c23)CCCC4)CC1	-5	/	44	-7	-44	/
CSc1ccccc1OCc1cc(C(=O)N(C)Cc2cc(C)[nH]n2)no1	-14	-4	37	-13	-37	/
Cc1cc(C)cc(NC(=O)CCn2c(=O)c3cccn3c3ccccc32)c1	3	0	81*	-6	-81	/
COc1cc([C@@H]2C[C@H]3CN(c4ccccc4)C(=O)[C@]34CCCN24)cc(OC)c1OC	-8	3	/	-7	/	-4
CCCCCCCCc1nnc(N)s1	-10	-8	-1	/	1	/
COc1ccccc1N(C)S(=O)(=O)c1ccc(C(=O)Nc2ccc(N3CCOCC3)cc2)cc1	0	0	54	-1	-54	10
CCOC(=O)Nc1ccc2c(c1)C(=NNC(N)=S)c1ccccc1-2	10	/	83*	-7	-83	/
CCOC(=O)c1c(NC(=O)CN2CCCc3ccccc32)sc(C)c1CC	17	6	55	15	-55	-4
Cc1ccc(S(=O)(=O)NC2=C(N3CCN(c4ccccc4F)CC3)C(=O)c3ccccc3C2=O)cc1	1	/	97*!	5	-68	-12
CC(=O)Oc1ccc2c(c1)O/C(=C\c1ccncc1)C2=O	31*	-7	4	13	-4	/
O=C(/C=C/c1ccccc1O)c1ccccc1	-3	/	0	-2	0	/
CC1=Nc2ccccc2/C1=C\c1sc(Nc2ccc(C)cc2)nc1O	11	?	75*	-3	-75	-15
COC(=O)[C@@H](NC(=O)O[C@@H]1C(=O)c2ccc(OC)cc2O[C@H]1c1cccc(C(F)(F)F)c1)C(C)C	/	-4	/	/	/	-13
Cc1cccc(C(=O)N2CCc3cc(-c4nc(NC(=O)CN5CCCC5)sc4C)ccc32)c1	-10	-2	/	-4	/	/
O=C(c1ccc([N+](=O)[O-])cc1)N1CCN(c2ncc(Br)cn2)CC1	2	8	-6	-12	6	/
O=C1C2C3C=CC(CC3)C2C(=O)N1c1cccc(Br)c1 (stereo unspecified)	-12	-1	-34	1	34	/
COc1cc(NC(=O)c2cc(C(C)C)on2)c(OC)cc1Cl	-6	-17	82*	-6	-82	1
CCOc1ccc(CCNC(=O)CSc2nn(-c3ccc(C)c(Cl)c3)c(=S)s2)cc1OCC	-10	70*	55	-7	-55	-13
CCOC(=O)c1cc(CC)sc1NC(=O)c1ccc2c(c1)OCCO2	-9	-2	71*	-4	-71	-1
Cc1c(NC(=O)c2cc(-c3ccccc3)nc3ccccc23)c(=O)n(-c2ccccc2)n1C	0	/	77*	-2	-77	/
O=C(NC1CC1)c1cccc(NC(=O)C2CCN(S(=O)(=O)c3cccc(C(F)(F)F)c3)CC2)c1	1	/	-16	-2	16	/

Screening data deposited in PubChem by several laboratories.
